Measured values published in ChEMBL document CHEMBL4017514, “Discovery of Novel Macrocyclic Hedgehog Pathway Inhibitors Acting by Suppressing the Gli-Mediated Transcription” (J Med Chem, 2017).
Active and inactive are the calls of the source. The calls are words filed in the database; no cut-off is given here.

Assays:
Mus musculus [1] = species on record: Mus musculus; experiment: Inhibition of hedgehog signaling pathway in mouse C3H10T1/2 cells assessed as downregulation of Shh-induced Gli1 mRNA expression levels at 300 nM after 36 hrs by RT-qPCR analysis; format: cell-based
Summary of the method: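 NIH-3T3 or C3H10T1/2 cells treated as indicated for 36 h, then collected for RT-qPCR of Gli1 and ptch1 mRNA. Data given as mean ± SD.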

Homo sapiens [2] = species on record: Homo sapiens; experiment: Inhibition of TNFalpha-induced NFkappaB activation in HEK293 cells at 1 uM after 24 hrs by dual luciferase reporter gene assay; format: cell-based
Summary of the method: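 HEK293 cells carrying NF-κB firefly reporter plus Renilla, stimulated with TNF-α and treated for 24 h. Cells lysed for dual luciferase assay, firefly signal normalized to Renilla. Data given as mean ± SD.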

Homo sapiens [3] = species on record: Homo sapiens; experiment: Inhibition of PGE2-stimulated TCF/LEF activity in human LS174T cells at 1 uM measured after 6 hrs by dual luciferase reporter gene assay; format: cell-based
Summary of the method: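 LS174T cells carrying TCF/LEF reporter, stimulated with PGE2 and treated for 6 h. Dual luciferase read-out, firefly normalized to Renilla. Data given as mean ± SD.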

[4] = biological target: T1, Zinc finger protein GLI1 (Homo sapiens) (UniProt P08151); experiment: Inhibition of biotin-labeled Gli1binding sequence binding to Flag-tagged Gli1 (unknown origin) expressed in mouse NIH/3T3 cells at 1 uM by EMSA; format: cell-based
T1 sequence (whole entry): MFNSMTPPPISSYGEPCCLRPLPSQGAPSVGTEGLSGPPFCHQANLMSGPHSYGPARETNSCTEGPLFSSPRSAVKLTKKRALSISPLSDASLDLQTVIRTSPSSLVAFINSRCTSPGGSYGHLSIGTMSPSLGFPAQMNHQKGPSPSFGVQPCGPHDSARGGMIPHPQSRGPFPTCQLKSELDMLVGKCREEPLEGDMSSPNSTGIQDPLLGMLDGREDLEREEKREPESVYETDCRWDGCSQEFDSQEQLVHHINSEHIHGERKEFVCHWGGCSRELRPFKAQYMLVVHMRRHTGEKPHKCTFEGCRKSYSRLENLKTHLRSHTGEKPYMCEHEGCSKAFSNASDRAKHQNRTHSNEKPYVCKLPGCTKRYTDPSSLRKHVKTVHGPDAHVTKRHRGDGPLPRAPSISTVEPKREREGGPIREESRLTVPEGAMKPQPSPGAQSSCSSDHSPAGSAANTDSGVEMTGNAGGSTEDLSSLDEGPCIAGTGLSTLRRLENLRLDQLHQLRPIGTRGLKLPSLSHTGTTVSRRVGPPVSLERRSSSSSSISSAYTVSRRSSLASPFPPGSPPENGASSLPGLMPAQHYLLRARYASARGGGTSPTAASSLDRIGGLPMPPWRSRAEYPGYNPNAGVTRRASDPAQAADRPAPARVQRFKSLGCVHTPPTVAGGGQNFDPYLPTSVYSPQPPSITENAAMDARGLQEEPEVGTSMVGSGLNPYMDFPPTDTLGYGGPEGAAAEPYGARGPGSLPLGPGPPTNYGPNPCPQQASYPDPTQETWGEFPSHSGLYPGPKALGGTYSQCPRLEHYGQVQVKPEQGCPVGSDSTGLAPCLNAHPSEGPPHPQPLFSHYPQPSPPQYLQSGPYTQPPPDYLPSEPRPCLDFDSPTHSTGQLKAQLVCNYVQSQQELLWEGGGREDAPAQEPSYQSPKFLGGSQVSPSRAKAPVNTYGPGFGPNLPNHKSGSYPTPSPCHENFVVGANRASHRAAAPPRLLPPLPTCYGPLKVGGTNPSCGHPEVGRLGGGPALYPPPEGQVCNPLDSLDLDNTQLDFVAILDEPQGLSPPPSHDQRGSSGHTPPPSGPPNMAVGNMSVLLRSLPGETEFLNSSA
Summary of the method: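 EMSA with biotin-labeled Gli-binding sequence from the twist1 promoter, probing Gli1 DNA binding. Unlabeled Gli-binding sequence served as competitor.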

Mus musculus [5] = species on record: Mus musculus; experiment: Inhibition of hedgehog signaling pathway in mouse Light2 cells harboring Smo D473H mutant after 36 hrs by Gli luciferase activity; format: cell-based
Summary of the method: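 Light II cells (NIH-3T3 stably carrying Gli-responsive firefly luciferase and Renilla vector) transfected with wild-type, D473H or W535L Smo plasmid. Exposed to compound for 36 h, then dual luciferase assay with firefly/Renilla normalization. IC50 derived and given as mean ± SD.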

Medulloblastoma cell = experiment: Induction of apoptosis in mouse Ptch+/- p53-/- medulloblastoma cells implanted in athymic nude mouse at 25 to 50 mg/kg, ip bid for 15 consecutive days by TUNEL assay; format: functional, organism-based
Summary of the method: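 Apoptosis in subcutaneous ptch+/−;p53−/− medulloblastoma allografts in nude mice (n = 5), dosed ip twice daily for 15 days. Tumor sections stained by TUNEL and apoptotic cells imaged at 60×.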

**Q.** Which inhibition (Mus musculus [1]) does the source give for `COc1ccc(CN2C[C@@H]3CN(S(=O)(=O)c4ccc(Cl)cc4)CC[C@@H]3Oc3c(NC(=O)C4CC4)cccc3C2=O)cc1` (racemic) here?
**A.** Active

**Q.** What about the inhibition (Homo sapiens [2]) of the same compound?
**A.** inactive

**Q.** And the inhibition (Homo sapiens [3])?
**A.** Active

**Q.** What about the inhibition [4] of the same compound?
**A.** inactive

**Q.** And the inhibition (Mus musculus [5])?
**A.** Dose-dependent effect

**Q.** And the Activity (Medulloblastoma cell)?
**A.** Active
